# Measured values from ChEMBL document CHEMBL1138683 (J Med Chem, 2004).
# How the values were obtained:
# Mus musculus [1] = assay: Anti convulsant activity administered intra peritoneally to mouse for subcutaneous metrazol test at 0.5 h with dose of 300 mg/kg; 0/1= No of animals protected /No of animals tested; assay type: functional
# Mus musculus [2] = assay: Anti convulsant activity administered intra peritoneally to mouse at maximal electroshock test at 4 hr after the drug administered with dose of 300 mg/kg; 1/1= No of animals protected /No of animals tested; assay type: functional
# Rattus norvegicus [3] = assay: Anticonvulsant activity after oral administration of 30 mg/kg dose after 2 hr in rats; ++++ means 100% of the animals protected; assay type: functional, organism-based; set-up: dose 30 mg/kg
# How it was run: (§1)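 Oral dosing of rats at a single dose, compound dissolved or suspended in 0.5% methylcellulose. Protection in the MES or scMet test checked 15 min, 30 min, 1 h, 2 h and 4 h after dosing. Scored as 25/50/75/100% of animals protected (+ to ++++), – for none.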
# [4] = Anti convulsant activity administered intra peritoneally to mouse for toxicity at 0.5 hr with dose of 100 mg/kg; 0/8= No of animals exhibiting toxicity /No of animals tested; assay type: organism-based; set-up: dose 100 mg/kg; conditions: in vivo, ip
# Rattus norvegicus [5] = assay: Anticonvulsant activity after oral administration of 30 mg/kg dose after 4 hr in rats; + means 25% of the animals protected; assay type: functional, organism-based; set-up: dose 30 mg/kg; how it was run: as §1
# Mus musculus [6] = assay: Anti convulsant activity administered intra peritoneally to mouse at maximal electroshock test at 0.5 hr after the drug administered with dose of 300 mg/kg; 1/1= No of animals protected /No of animals tested; assay type: functional
# Rattus norvegicus [7] = assay: Anticonvulsant activity after oral administration of 50 mg/kg dose after 15 min in rats; +++ means 75% of the animals protected; assay type: functional, organism-based; set-up: dose 50 mg/kg; how it was run: as §1
# [8] = Anti convulsant activity administered intra peritoneally to mouse for toxicity at 0.5 hr with dose of 30 mg/kg; 0/4= No of animals exhibiting toxicity /No of animals tested; assay type: organism-based; set-up: dose 30 mg/kg; conditions: in vivo, ip
# Mus musculus [9] = assay: Anti convulsant activity administered intra peritoneally to mouse for subcutaneous metrazol test at 0.5 hr with dose of 30 mg/kg; 0/1= No of animals protected /No of animals tested; assay type: functional
# [10] = Anti convulsant activity administered intra peritoneally to mouse for toxicity at 0.5 hr with dose of 300 mg/kg; 0/4= No of animals exhibiting toxicity /No of animals tested; assay type: organism-based; set-up: dose 300 mg/kg; conditions: in vivo, ip
# Rattus norvegicus [11] = assay: Anticonvulsant activity after oral administration of 30 mg/kg dose after 1 hr in rats; +++ means 75% of the animals protected; assay type: functional, organism-based; set-up: dose 30 mg/kg; how it was run: as §1
# Mus musculus [12] = assay: Quantitative Anticonvulsant activity administered intraperitoneally to mouse for protective index in maximal electro shock test;TD50/ED50; assay type: functional
# How it was run: (§2)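 Mice dosed intraperitoneally with compound dissolved or suspended in 0.5% methylcellulose (0.01 mL per gram body weight). […] Protective index calculated as TD50/ED50 for each seizure test.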
# Rattus norvegicus [13] = assay: Anticonvulsant activity after oral administration of 30 mg/kg dose after 30 min in rats; ++ means 50% of the animals protected; assay type: functional, organism-based; set-up: dose 30 mg/kg; how it was run: as §1
# Rattus norvegicus [14] = assay: Anticonvulsant activity after oral administration of 30 mg/kg dose after 15 min in rats;+means 25% of the animals protected; assay type: functional, organism-based; set-up: dose 30 mg/kg; how it was run: as §1
# Mus musculus [15] = assay: Anti convulsant activity administered intra peritoneally to mouse at maximal electroshock test at 4 hr after the drug administered with dose of 100 mg/kg; 0/3= No of animals protected /No of animals tested; assay type: functional
# [16] = Quantitative Anticonvulsant activity administered intraperitoneally to mouse for toxicity; conditions: in vivo, ip; how it was run: as §2
# Rattus norvegicus [17] = assay: Quantitative Anticonvulsant activity administered orally to rat at maximal electro shock test; the interval in parenthesis stands for 95% confidence interval; assay type: functional; conditions: po
# How it was run: (§3)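 Oral dosing in rats with compound dissolved or suspended in 0.5% methylcellulose (0.04 mL per 10 g body weight). […] Protective index taken as TD50/ED50 for each test.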
# Mus musculus [18] = assay: Quantitative Anticonvulsant activity administered intraperitoneally to mouse for protective index in subcutaneous metrazol test; assay type: functional; how it was run: as §2
# [19] = Anti convulsant activity administered intra peritoneally to mouse for toxicity at 4 hr with dose of 100 mg/kg; 0/4= No of animals exhibiting toxicity /No of animals tested; assay type: organism-based; set-up: dose 100 mg/kg; conditions: in vivo, ip
# Mus musculus [20] = assay: Anti convulsant activity administered intra peritoneally to mouse for subcutaneous metrazol test at 4 hr with dose of 300 mg/kg; 3/5= No of animals protected /No of animals tested; assay type: functional
# Mus musculus [21] = assay: Anti convulsant activity administered intra peritoneally to mouse at maximal electroshock test at 4 hr after the drug administered with dose of 100 mg/kg; 0/1= No of animals protected /No of animals tested; assay type: functional
# Rattus norvegicus [22] = assay: Quantitative Anticonvulsant activity administered orally to rat for protective index in subcutaneous metrazol test; assay type: functional; how it was run: as §3
# Mus musculus [23] = assay: Anti convulsant activity administered intra peritoneally to mouse for subcutaneous metrazol test at 4 hr after the drug administered with dose of 30 mg/kg; 0/1= No of animals protected /No of animals tested; assay type: functional; conditions: route intraperitoneal
# Rattus norvegicus [24] = assay: Quantitative Anticonvulsant activity administered orally to rat for subcutaneous metrazol test; assay type: functional; how it was run: as §3
# [25] = Anti convulsant activity administered intra peritoneally to mouse for toxicity at 4 hr with dose of 300 mg/kg; 1/2= No of animals exhibiting toxicity /No of animals tested; assay type: organism-based; set-up: dose 300 mg/kg; conditions: in vivo, ip
# Rattus norvegicus [26] = assay: Quantitative Anticonvulsant activity administered orally to rat for protective index in maximal electro shock test;TD50/ED50; assay type: functional; how it was run: as §3
# Mus musculus [27] = assay: Anti convulsant activity administered intra peritoneally to mouse at maximal electroshock test at 4 hr after the drug administered with dose of 30 mg/kg; 0/1= No of animals protected /No of animals tested; assay type: functional
# Rattus norvegicus [28] = assay: Anticonvulsant activity after oral administration of 50 mg/kg dose after 30 min in rats; ++ means 50% of the animals protected; assay type: functional, organism-based; set-up: dose 50 mg/kg
# How it was run: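 Rats dosed orally with compound dissolved or suspended in 0.5% methylcellulose (0.04 mL per 10 g body weight). Anticonvulsant protection (MES or scMet) and toxicity scored at 15 min, 30 min, 1 h, 2 h and 4 h after dosing. Graded in steps of 25% of animals protected or showing toxicity.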
# Mus musculus [29] = assay: Anti convulsant activity administered intra peritoneally to mouse for subcutaneous metrazol test at 4 hr after the drug administered with dose of 100 mg/kg; 0/1= No of animals protected /No of animals tested; assay type: functional
# Mus musculus [30] = assay: Anti convulsant activity administered intra peritoneally to mouse at maximal electroshock test at 0.5 hr after the drug administered with dose of 100 mg/kg; 3/3= No of animals protected /No of animals tested; assay type: functional
# Mus musculus [31] = assay: Anticonvulsant activity administered intraperitoneally to mouse for toxicity at 4 hr with dose of 30 mg/kg; assay type: functional; conditions: route intraperitoneal
# How it was run: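 Mice given compound i.p. at 30, 100 or 300 mg/kg, dissolved or suspended in 0.5% methylcellulose. Toxicity scored 0.5 h and 4 h after dosing, recorded as number of animals showing toxicity per number tested.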
# Mus musculus [32] = assay: Quantitative Anticonvulsant activity administered intraperitoneally to mouse for maximal electro shock test; The interval in parenthesis stands for 95% confidence interval; assay type: functional; conditions: ip; how it was run: as §2
# Mus musculus [33] = assay: Anti convulsant activity administered intra peritoneally to mouse at maximal electroshock test at 0.5 h after the drug administered with dose of 30 mg/kg; 0/1= No of animals protected /No of animals tested; assay type: functional
smiles,measurement,setting,value
"CC1(C)C(C(=O)NC(N)=O)C1(C)C [2,2,3,3-TETRAMETHYLCYCLOPROPANECARBONYLUREA]",Activity,Mus musculus [1],0
same,Activity,Mus musculus [2],1
same,Activity,Rattus norvegicus [3],100% of the animals protected
same,Toxicity,[4],0
same,Activity,Rattus norvegicus [5],100% of the animals protected
same,Activity,Mus musculus [6],1
same,Anticonvulsant Activity,Rattus norvegicus [7],75% of the animals protected
same,Toxicity,[8],0
same,Activity,Mus musculus [9],0
same,Toxicity,[10],0
same,Activity,Rattus norvegicus [11],100% of the animals protected
same,Ratio,Mus musculus [12],1.9
same,Activity,Rattus norvegicus [13],100% of the animals protected
same,Activity,Rattus norvegicus [14],100% of the animals protected
same,Activity,Mus musculus [15],0
same,TD50,[16],168 mg/kg
same,ED50,Rattus norvegicus [17],29 mg/kg
same,Anticonvulsant,Mus musculus [18],1.6
same,Toxicity,[19],0
same,Activity,Mus musculus [20],3
same,Activity,Mus musculus [21],0
same,Activity,Rattus norvegicus [22],5.9
same,Activity,Mus musculus [23],0
same,ED50,Rattus norvegicus [24],92 mg/kg
same,Toxicity,[25],1
same,Ratio,Rattus norvegicus [26],18.5
same,Activity,Mus musculus [27],0
same,Activity,Rattus norvegicus [28],100% of the animals protected
same,Activity,Mus musculus [29],0
same,Activity,Mus musculus [30],3
same,Toxicity,Mus musculus [31],0
same,ED50,Mus musculus [32],90 mg/kg
same,Activity,Mus musculus [33],0
